The source made the active and inactive calls. Unless noted, the calls are words filed in the database; no cut-off is given here.
Experiments:
[1] = biological target: T1, Lipoprotein lipase (Bos taurus) (UniProt P11151); assay: Induction of bovine LPL stabilization using intralipid as substrate at 6.25 uM preincubated for 10 mins with human recombinant ANGPTL4 followed by substrate addition measured after 45 mins relative to control
T1 sequence (whole entry): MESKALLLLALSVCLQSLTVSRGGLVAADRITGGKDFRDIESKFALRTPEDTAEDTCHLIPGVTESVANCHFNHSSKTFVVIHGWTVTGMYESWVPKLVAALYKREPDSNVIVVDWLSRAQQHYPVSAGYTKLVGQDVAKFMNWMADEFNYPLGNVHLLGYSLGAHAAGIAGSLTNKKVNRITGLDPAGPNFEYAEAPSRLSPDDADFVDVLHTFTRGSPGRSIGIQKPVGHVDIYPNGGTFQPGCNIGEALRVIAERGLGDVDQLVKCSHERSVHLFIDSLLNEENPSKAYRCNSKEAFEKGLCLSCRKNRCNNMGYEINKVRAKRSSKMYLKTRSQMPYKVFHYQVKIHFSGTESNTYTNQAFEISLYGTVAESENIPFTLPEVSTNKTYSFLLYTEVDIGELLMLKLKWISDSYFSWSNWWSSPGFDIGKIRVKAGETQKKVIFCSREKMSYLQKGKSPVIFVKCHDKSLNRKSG
In short: (§1)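 Compound in DMSO in buffer (50 mM potassium phosphate pH 7.4, 0.15 M NaCl, 0.01% Triton X-100), with human ANGPTL4 N-terminal fragment (aa 26-184, 75 nM final) and bovine LPL (15 nM final). Preincubated 10 min at 25 °C with shaking. Stopped after 45 min with 2.5% Triton X-100, and NEFA measured enzymatically. Activity normalised between DMSO+LPL+ANGPTL4 (0%) and DMSO+LPL (100%).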

[2] = biological target: T1, Lipoprotein lipase (Bos taurus); assay: Induction of bovine LPL stabilization using intralipid as substrate at 25 uM preincubated for 10 mins with human recombinant ANGPTL4 followed by substrate addition measured after 45 mins relative to control; in short: as §1
[3] = biological target: T1, Lipoprotein lipase (Bos taurus); assay: Induction of bovine LPL stabilization using intralipid as substrate at 3.12 uM preincubated for 10 mins with human recombinant ANGPTL4 followed by substrate addition measured after 45 mins relative to control; in short: as §1
[4] = biological target: T1, Lipoprotein lipase (Bos taurus); assay: Induction of bovine LPL stabilization using intralipid as substrate at 12.5 uM preincubated for 10 mins with human recombinant ANGPTL4 followed by substrate addition measured after 45 mins relative to control; in short: as §1

Compound	Activity [1]	Activity [2]	Activity [3]	Activity [4]
O=C(O)c1ccc2c(c1)C(=O)N(c1ccc(N3CCCCC3)c(C(=O)NCc3cccnc3)c1)C2=O	inactive	inactive	inactive	inactive
Cc1ccc(NC(=O)c2cc(-n3cc4ccccc4n3)ccc2N2CCCCC2)cc1	inactive	inactive	inactive	inactive
Cc1ccc(NC(=O)c2ccc(N3CCCCC3)c(N3C(=O)c4ccc(C(=O)O)cc4C3=O)c2)cc1	inactive	79%	inactive	81.3%
O=C(O)c1ccc2c(c1)C(=O)N(c1ccc(N3CCCCC3)c(C(=O)Nc3ccc(C(F)(F)F)cc3)c1)C2=O	inactive	81.6%	inactive	54.6%
Cc1ccc(NC(=O)c2cccc(N3C(=O)c4ccc(C(=O)O)cc4C3=O)c2N2CCCCC2)cc1	inactive	13.5%	inactive	inactive
Cc1ccc(NC(=O)c2cc(N3C(=O)c4ccc(C(=O)O)cc4C3=O)ccc2N2CCCCC2)cc1F	inactive	72.1%	inactive	53.3%
Cc1ccc(NC(=O)c2cc(N3CCCCC3)cc(N3C(=O)c4ccc(C(=O)O)cc4C3=O)c2)cc1	inactive	32.6%	inactive	inactive
O=C(O)c1ccc2c(c1)C(=O)N(c1ccc(Cl)c(C(=O)NCc3cccnc3)c1)C2=O	inactive	inactive	inactive	inactive
CCCCCCNC(=O)c1cc(N2C(=O)c3ccc(C(=O)O)cc3C2=O)ccc1NCCCCCC	19.3%	67.8%	4%	31.8%
Cc1ccc(NC(=O)c2cccc(N3CCCCC3)c2N2C(=O)c3ccc(C(=O)O)cc3C2=O)cc1	inactive	7.3%	inactive	inactive
Cc1ccc(NC(=O)c2cc(N3C(=O)c4ccc(C#N)cc4C3=O)ccc2N2CCCCC2)cc1	inactive	inactive	inactive	inactive
Cc1ccc(NC(=O)c2cc(N3C(=O)c4ccc(Br)cc4C3=O)ccc2N2CCCCC2)cc1	inactive	inactive	inactive	inactive
Cc1ccc(NC(=O)c2ccc(N3CCCCC3)cc2N2C(=O)c3ccc(C(=O)O)cc3C2=O)cc1	inactive	96.7%	inactive	inactive
COC(=O)c1ccc2c(c1)C(=O)N(c1ccc(N3CCCCC3)c(C(=O)Nc3ccc(C)cc3)c1)C2=O	inactive	inactive	inactive	inactive
O=C1c2ccccc2C(=O)N1c1ccccc1	inactive	inactive	inactive	inactive
O=C(O)c1ccc2c(c1)C(=O)N(c1ccccc1)C2=O	inactive	inactive	inactive	inactive
Cc1cccc(NC(=O)c2cc(N3C(=O)c4ccc(C(=O)O)cc4C3=O)ccc2N2CCCCC2)c1	inactive	56.6%	inactive	38.6%

Other lines, results leading:

Activity [1]	Activity [2]	Activity [3]	Activity [4]	Compound
32.4%	47%	inactive	36.5%	CCc1ccc(NC(=O)c2cc(N3C(=O)c4ccc(C(=O)O)cc4C3=O)ccc2N2CCCCC2)cc1
inactive	14.1%	inactive	inactive	Cc1ccc(NC(=O)c2ccc(N3C(=O)c4ccc(C(=O)O)cc4C3=O)cc2N2CCCCC2)cc1
55.6%	53.1%	inactive	71%	CC(C)c1ccc(NC(=O)c2cc(N3C(=O)c4ccc(C(=O)O)cc4C3=O)ccc2N2CCCCC2)cc1
5.9%	19.2%	13.6%	10%	CCCCCCCCCCNc1ccc(N2C(=O)c3ccc(C(=O)O)cc3C2=O)cc1C(=O)Nc1ccc(C)cc1
37.6%	60%	inactive	60.3%	CCc1ccc(NC(=O)c2cc(N3C(=O)c4ccc(C(=O)O)cc4C3=O)ccc2Nc2ccccc2)cc1
57.2%	94.4%	inactive	80.1%	Cc1ccc(NC(=O)c2cc(N3C(=O)c4ccc(C(=O)O)cc4C3=O)ccc2Nc2ccccc2)cc1
44.1%	52.5%	inactive	59.1%	CC(C)c1ccc(NC(=O)c2cc(N3C(=O)c4ccc(C(=O)O)cc4C3=O)ccc2Nc2ccccc2)cc1
inactive	49.5%	inactive	inactive	CCN(CC)c1ccc(N2C(=O)c3ccc(C(=O)O)cc3C2=O)cc1C(=O)Nc1ccc(C)cc1
60.1%	68.5%	inactive	63.3%	O=C(O)c1ccc2c(c1)C(=O)N(c1ccc(N3CCCCC3)c(C(=O)Nc3ccccc3-c3ccccc3)c1)C2=O
60.6%	67.2%	inactive	47.1%	CCCCCCNc1ccc(N2C(=O)c3ccc(C(=O)O)cc3C2=O)cc1C(=O)Nc1ccc(C)cc1
inactive	inactive	inactive	inactive	Cc1ccc(NC(=O)c2cc(N3C(=O)c4ccc(C(=O)O)cc4C3=O)ccc2N2CCN(C)CC2)cc1
5%	24.6%	inactive	7%	Cc1ccc(NC(=O)c2cc(Nc3ccc(C)cc3)cc(N3C(=O)c4ccc(C(=O)O)cc4C3=O)c2)cc1
inactive	inactive	inactive	inactive	COc1ccc(N2C(=O)c3ccc(C(=O)O)cc3C2=O)cc1C(=O)Nc1ccc(C)cc1
inactive	inactive	inactive	inactive	Cc1ccc(NC(=O)c2cc(Cl)cc(N3C(=O)c4ccc(C(=O)O)cc4C3=O)c2)cc1
inactive	43.8%	inactive	inactive	COc1ccc(NC(=O)c2cc(N3C(=O)c4ccc(C(=O)O)cc4C3=O)ccc2N2CCCCC2)cc1
inactive	inactive	inactive	inactive	Cc1ccc(NC(=O)c2cc(N3C(=O)c4ccc(C(=O)O)cc4C3=O)ccc2Br)cc1
inactive	inactive	inactive	inactive	Cc1ccc(NC(=O)c2cc(N3C(=O)c4ccc(C(=O)O)cc4C3=O)ccc2Cl)cc1
inactive	inactive	inactive	inactive	COCCOCCOc1ccc(N2C(=O)c3ccc(C(=O)O)cc3C2=O)cc1C(=O)Nc1ccc(C)cc1
45%	73.8%	inactive	61.5%	O=C(O)c1ccc2c(c1)C(=O)N(c1ccc(Nc3ccccc3)c(C(=O)Nc3ccccc3-c3ccccc3)c1)C2=O
44.3%	52.2%	inactive	63.9%	CCc1cccc(NC(=O)c2cc(N3C(=O)c4ccc(C(=O)O)cc4C3=O)ccc2Nc2ccccc2)c1
inactive	39.7%	inactive	6.2%	CCCNc1ccc(N2C(=O)c3ccc(C(=O)O)cc3C2=O)cc1C(=O)Nc1ccc(C)cc1
9.2%	71%	inactive	63.4%	CCc1cccc(NC(=O)c2cc(N3C(=O)c4ccc(C(=O)O)cc4C3=O)ccc2N2CCCCC2)c1
inactive	inactive	inactive	inactive	COCCNc1ccc(N2C(=O)c3ccc(C(=O)O)cc3C2=O)cc1C(=O)Nc1ccc(C)cc1
inactive	inactive	inactive	inactive	O=C(O)c1ccc2c(c1)C(=O)N(c1ccc(N3CCCCC3)c(C(=O)NCc3ccccc3)c1)C2=O

Reference: ChEMBL document CHEMBL3745639, “Structure-activity relationships for lipoprotein lipase agonists that lower plasma triglycerides in vivo” (Eur J Med Chem, 2015)
